The list is not random: actives were taken first. Their share in the collection is about 3.3%.
XiGFP reactiv – X-chromosome reactivation activator; XiGFP mouse fibroblasts, % GFP-positive cells imaging, 3 d; cells co-treated with 5-aza-dC sensitizer; scaled so ellipticine positive control = 100%; activation, % at 7.58 µM; 0.055% of 360,000 active;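 active means mean normalized replicate activation at least 10% and every replicate at or above 10%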;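 further: 0% = median of on-plate neutral control wells and 100% = ellipticine 6 µM median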
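Material: XiGFP fibroblasts, SV40-immortalized; Buffer or medium: DMEM containing 5-aza-dC; Compound dosing: single point; Times: 3 days compound exposure.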
Statin myotox sup – suppression of simvastatin myotoxicity. 0.78% of 330,000 active. rescue of ATP level, % at 7.49 µM. C2C12 myotubes + simvastatin, ATP luminescence, 48 h; scaled: DMSO 0, geranylgeraniol control 100;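 active means mean ATP rescue above about 67%, or every replicate alone reaching that limit, limit read from the data, passing the limit was not always enough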;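 further: myotubes were challenged with 10 µM simvastatin during compound exposure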
FGF22 binding – shifts melting point of recombinant human FGF22. AID 651658. 1.5% of 340,000 active. recombinant FGF22 thermal shift, SYPRO orange fluorescence; percent of sucrose octasulfate shift, DMSO zero. activity (Tm shift, normalised), % at 9.99 µM;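 active means mean Tm shift, scaled 0 neutral to 100 positive control, at about 1.3% or above, every replicate too, limit read from the data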
DENV2 CPE rescue – DENV2-induced cell death inhibition; 1.7% of 350,000 active; CPE inhibition, % at 9.99 µM; DENV2-infected cells, cytopathic effect rescue, plate reader; in the data active means CPE inhibition above about 20%, passing the limit was not always enough; tested in BHK-21 cells;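 further: 0% = median of neutral control wells and 100% = median of positive control wells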
PglD inh – PglD (C. jejuni) enzyme inhibition; inhibition, % at 12.5 µM; purified PglD enzyme, DTNB colorimetric CoA detection; AID 602405; 0.098% of 360,000 active; in the data active means inhibition above about 16%, passing the limit was not always enough
E-sel inducer – induces E-selectin expression in human endothelial cells. HUVEC E-selectin immunofluorescence imaging; normalized: neutral wells 0, TNF-alpha wells 100. activation, % at 7.58 µM. 0.37% of 260,000 active. AID 686992;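 active means mean E-selectin-positive cell signal at least 10% of the positive control, reached in at least 60% of replicates, without over 20% cell loss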
Target sequence (P16581 whole entry, looked up): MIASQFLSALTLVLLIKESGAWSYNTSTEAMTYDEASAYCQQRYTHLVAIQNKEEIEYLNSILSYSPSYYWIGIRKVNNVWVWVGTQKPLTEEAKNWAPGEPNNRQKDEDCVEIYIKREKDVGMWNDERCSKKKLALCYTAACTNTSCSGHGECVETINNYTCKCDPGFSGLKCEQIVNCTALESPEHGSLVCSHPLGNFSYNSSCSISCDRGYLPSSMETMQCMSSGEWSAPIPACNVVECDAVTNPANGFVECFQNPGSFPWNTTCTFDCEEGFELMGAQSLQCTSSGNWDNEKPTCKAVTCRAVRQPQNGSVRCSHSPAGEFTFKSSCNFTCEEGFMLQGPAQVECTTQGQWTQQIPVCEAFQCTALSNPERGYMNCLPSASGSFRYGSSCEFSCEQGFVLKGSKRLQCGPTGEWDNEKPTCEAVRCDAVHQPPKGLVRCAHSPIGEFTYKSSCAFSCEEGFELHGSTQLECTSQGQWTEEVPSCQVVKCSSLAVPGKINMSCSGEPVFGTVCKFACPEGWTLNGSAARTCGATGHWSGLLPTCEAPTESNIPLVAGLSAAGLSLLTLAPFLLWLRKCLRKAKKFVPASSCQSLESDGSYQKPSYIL
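Assay system: HUVEC primary endothelial cells. Input: 3,000 HUVEC seeded per well. Doses: one compound dose added by pin transfer. Read-out basis: % PE-positive cells. Benchmarks: TNF-alpha high, DMSO low. Detection: immunofluorescence imaging. Buffer or medium: EGM-2, gelatin.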
An asterisk follows results filed as active; x = no result shown; ! = a repeat was not active.

SMILES	XiGFP reactiv	Statin myotox sup	FGF22 binding	DENV2 CPE rescue	PglD inh	E-sel inducer
CCOC(=O)C1(C)/C(=N/Nc2ccccc2OC)C(=O)C(=O)N1c1ccccc1 (configuration not stated)	0.0	6.7	43.0*	-4.7	x	3.0
COc1ccc(NC(=O)N(C)C[C@H]2Oc3ccc(NC(=O)Cc4ccccc4)cc3CC(=O)N([C@@H](C)CO)C[C@H]2C)cc1	0.2	12.7	x	x	x	4.5
CCOC(=O)C1CCN(c2cc(C)nc3ccc(OC)cc23)CC1	0.0	-2.3	0.2	2.0	1.1	0.8
Cc1ccc(S(=O)(=O)Nc2ccc3c(c2)C(=O)N([C@@H](C)CO)C[C@@H](C)[C@@H](CN(C)C(=O)NC2CCCCC2)O3)cc1	0.8	-5.5	-0.2	-7.8	2.1	-0.8
C[C@H]1CN([C@@H](C)CO)C(=O)c2cc(-c3ccc(F)cc3)cnc2O[C@@H]1CN(C)C(=O)NC1CCCC1	-1.0	47.3	-0.1	0.0	-0.2	0.4
Cc1ccc(Cc2cnc(N3C(=N)SC(C)C3=O)s2)cc1 (configuration not stated)	0.0	x	43.2*	10.0	x	0.2
COC(=O)c1c(C)cc(O)cc1O	x	-0.9	0.0	3.1	-1.3	x
CCCc1nnc(N2C(=O)c3cccc4cccc(c34)C2=O)s1	x	85.2*	x	x	2.5	x
COc1ccc(C(=O)Nc2ccc(C(F)(F)F)n(C)c2=O)cc1	0.0	x	44.0*	-4.0	x	x
C[C@@H]1CN([C@@H](C)CO)C(=O)Cc2cc(NC(=O)CCC(F)(F)F)ccc2O[C@@H]1CN(C)CC1CC1	0.2	16.4	-0.5	42.5*	4.0	-0.1
C[C@@H]1CN([C@@H](C)CO)C(=O)c2cc(C#Cc3cccc(F)c3)cnc2O[C@H]1CN(C)C(=O)C1CCCCC1	-0.1	4.8	0.5	21.7*!	4.3	-0.6
CCC(=O)N1[C@H](CO)[C@H]2c3ccccc3N(C(=O)c3ccc4c(c3)OCO4)C[C@H]21	0.4	-13.0	0.1	-1.3	-2.3	0.4
Cn1c2c(c(=O)n(C)c1=O)CN(Cc1ccc(F)cc1)CN2	x	13.3	x	x	-0.8	x
O=C(Nc1ccccc1)C1=C[C@H](c2csc3ccccc23)C[C@H](OCCCCO)O1	0.3	-6.4	-0.1	20.2*!	-2.4	0.2
C1=CCN(c2nc(N3CCOCC3)nc(N3CCCc4ccccc43)n2)CC1	0.0	-5.4	43.5*	1.5	-0.2	1.0
C[C@H]1CN([C@@H](C)CO)S(=O)(=O)c2ccc(C#CC3CC3)cc2O[C@@H]1CN(C)Cc1ccncc1	-0.6	-18.4	-0.7	41.7*	9.7	-0.1
O=C1NC[C@H](CCCCN2C[C@H](Cc3ccccc3)N(CCC3CCCCC3)C(=O)C2=O)N(CCc2ccccc2)C1=O	-0.1	x	8.8*	1.3	x	x
COc1ccc(-c2ccc3n(c2=O)C[C@H]2[C@H](CO)[C@@H](C(=O)N4CCOCC4)N[C@@H]32)cc1	-0.1	1.7	-0.1	3.4	-3.3	0.1
C[C@H](CO)N1C[C@H](C)[C@@H](CN(C)Cc2ccncc2)Oc2ccc(NC(=O)CCCCCC(=O)Nc3ccccc3N)cc2CC1=O	0.1	15.5	-0.1	53.2*	-0.1	x
C[C@@H](O)C#Cc1ccc([C@H]2[C@@H](CO)N3CCCCN(C(=O)c4ccc(F)cc4)C[C@H]23)cc1	0.0	x	0.2	-2.4	-4.2	-0.4
COc1c(OC2OC(C(=O)O)C(O)C(O)C2O)cc(O)c2c(=O)cc(-c3ccccc3)oc12 (configuration not stated)	-0.2	4.3	-0.5	25.4*	2.4	0.0
O=C(c1ccccc1Br)N1CCN(Cc2ccc3c(c2)OCO3)CC1	0.1	-3.7	-0.1	50.3*	5.6	-0.1
CCS(=O)(=O)Nc1ccc2c(c1)C(=O)N(C)[C@H]1CC[C@H](CC(=O)NC3CCCCC3)O[C@H]1CO2	0.0	1.8	0.0	11.6	2.7	-0.3
C[C@@H]1CN([C@H](C)CO)C(=O)c2cccc(NC(=O)C3CC3)c2O[C@@H]1CN(C)Cc1ccccc1	0.4	-5.5	0.7	15.6	1.1	72.0*
O=c1ccc2[n+]([O-])c3ccc(O)cc3oc-2c1	1.5	x	x	-6.7	x	192.9*
COc1ccc2c3c(n(C)c2c1)[C@H](CO)N(C(C)=O)CC31CCN(C(=O)c2ccccc2)CC1	0.3	x	-0.1	-7.2	x	0.2
CCc1sc(N2[C@H](C#N)[C@H](c3ccccc3-c3ccccc3)[C@H]2CO)nc1C	0.0	x	0.1	76.5*	x	-0.1
CN(C)C(=O)c1cccc(-c2ccccc2[C@@H]2[C@@H](CO)N(C(=O)C3CC3)[C@H]2C#N)c1	0.1	x	-0.2	1.5	x	0.1
O=C(CC1CC1)Nc1ccc2c(c1)[C@@H]1C[C@H](CC(=O)NC3CCCC3)O[C@@H](CO)[C@@H]1O2	0.3	-7.3	-0.2	29.0*!	-0.8	3.6
